Reference: article PMC8496042 (RSC Chemical Biology, 2021)

Molecular target: T1, PAP(248–286) (Homo sapiens, UniProt P15309)
T1 sequence (P15309 248-286): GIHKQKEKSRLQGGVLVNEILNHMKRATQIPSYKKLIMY
Assay: isothermal titration calorimetry
Format: binding
In short: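 Freshly prepared monomeric peptide (600 μM) in deionized water brought to 1× PBS was titrated from the syringe into a low-volume nano-ITC cell holding the test compound (80 μM). The compound was neutralised with NaOH to physiological pH and diluted in water/PBS. Both solutions were degassed 10 min at 37 °C. Heats and enthalpies were fitted with an independent binding model.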

Kd: 8.59 µM
Compound: O=C1O[C@H]([C@@H](O)CO)C(O)=C1O [ascorbic acid]
